Source: ChEMBL document CHEMBL4342503, “Diazabicyclooctane Functionalization for Inhibition of β-Lactamases from Enterobacteria” (2020)
The source made the active and inactive calls. No cut-off for these calls is given here.

Legend:
[1] = Inhibition of TEM1 (unknown origin) expressed in Escherichia coli BL21 DE3 assessed as K2/Ki ratio using nitrocefin as substrate by spectrophotometry
Outline: (§1)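 His-tagged enzymes expressed in E. coli BL21(DE3) (IPTG 0.5 mM, 16°C, 18 h), purified by Ni-NTA and size exclusion in 25 mM Tris-HCl pH 7.5, 300 mM NaCl. Carbamoylation k2/Ki from progress curves, reporter nitrocefin 100 μM, 20°C, 100 mM MES pH 6.4; inhibitor up to 100 μM; ≥6 curves, ≥2 independent experiments.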

Escherichia coli [2] = test: Antibacterial activity against Escherichia coli Top10 assessed as cefamandole MIC by CLSI protocol based method (reference value: 2 ug/ml); format: functional
Outline: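 Broth microdilution in cation-adjusted Mueller-Hinton broth following CLSI. Strain carries a β-lactamase gene cloned in pTRC-99k (kanamycin marker); preculture in BHI with IPTG (500 μM) and kanamycin (50 μg/ml); IPTG (500 μM) also in plates to induce enzyme. β-Lactam MIC read with or without inhibitor at fixed 15 μM (4 μg/ml for avibactam; clavulanate 4 μg/ml). Median of five biological repeats from two independent experiments.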

Escherichia coli [3] = test: Antibacterial activity against Escherichia coli Top10 harboring TEM1 assessed as cefamandole MIC by CLSI protocol based method (reference value: 2048 ug/ml); format: functional
[4] = Inhibition of KPC-2 (unknown origin) expressed in Escherichia coli BL21 DE3 assessed as K2/Ki ratio using nitrocefin as substrate by spectrophotometry; outline: as §1
Escherichia coli [5] = test: Antibacterial activity against Escherichia coli Top10 without harboring KPC-2 assessed as aztreonam MIC by CLSI protocol based method (reference value: 0.5 ug/ml); format: functional
Escherichia coli [6] = test: Antibacterial activity against Escherichia coli Top10 harboring KPC-2 assessed as aztreonam MIC by CLSI protocol based method (reference value: 2048 ug/ml); format: functional
Enterobacter cloacae [7] = test: Inhibition of Enterobacter cloacae CTX-M-15 expressed in Escherichia coli BL21 DE3 assessed as K2/Ki ratio using nitrocefin as substrate by spectrophotometry; outline: as §1
Escherichia coli [8] = test: Antibacterial activity against Escherichia coli Top10 without harboring CTX-M-15 assessed as amoxicillin MIC by CLSI protocol based method (reference value: 8 ug/ml); format: functional
Escherichia coli [9] = test: Antibacterial activity against Escherichia coli Top10 harboring CTX-M-15 assessed as amoxicillin MIC by CLSI protocol based method (reference value: 2048 ug/ml); format: functional
Enterobacter cloacae [10] = test: Inhibition of Enterobacter cloacae AmpC expressed in Escherichia coli BL21 DE3 assessed as K2/Ki ratio using nitrocefin as substrate by spectrophotometry; outline: as §1
Escherichia coli [11] = test: Antibacterial activity against Escherichia coli Top10 without harboring AmpC assessed as cefotaxime MIC by CLSI protocol based method (reference value: 0.125 ug/ml); format: functional
Escherichia coli [12] = test: Antibacterial activity against Escherichia coli Top10 harboring AmpC assessed as cefotaxime MIC by CLSI protocol based method (reference value: 256 ug/ml); format: functional
[13] = Inhibition of OXA-48 expressed in Escherichia coli BL21 DE3 assessed as K2/Ki ratio using CENTA as substrate by spectrophotometry
Outline: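 OXA-48 expressed in E. coli BL21(DE3) (IPTG 0.5 mM, 16°C, 18 h), purified by Ni-NTA and size exclusion. Carbamoylation k2/Ki by spectrophotometric progress curves with CENTA 100 μM as reporter, 20°C, 100 mM MES pH 6.4; inhibitor up to 100 μM; ≥6 curves from ≥2 independent experiments.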

Escherichia coli [14] = test: Antibacterial activity against Escherichia coli Top10 without harboring OXA-48 assessed as ertapenem MIC by CLSI protocol based method (reference value: < 0.03 ug/ml); format: functional
Escherichia coli [15] = test: Antibacterial activity against Escherichia coli Top10 harboring OXA-48 assessed as ertapenem MIC by CLSI protocol based method (reference value: 8 ug/ml); format: functional

Structure (SMILES)	Ratio [1]	MIC (Escherichia coli [2])	MIC (Escherichia coli [3])	Ratio [4]	MIC (Escherichia coli [5])	MIC (Escherichia coli [6])	Ratio (Enterobacter cloacae [7])	MIC (Escherichia coli [8])	MIC (Escherichia coli [9])	Ratio (Enterobacter cloacae [10])	MIC (Escherichia coli [11])	MIC (Escherichia coli [12])	Ratio [13]	MIC (Escherichia coli [14])	MIC (Escherichia coli [15])
O=C(O)C(F)(F)F.O=C1N2C[C@@H](CC[C@H]2Cn2cc(C3CCNCC3)nn2)N1OS(=O)(=O)O	3600 M⁻¹ s⁻¹	2 µg/mL	4 µg/mL	340 M⁻¹ s⁻¹	0.25 µg/mL	32 µg/mL	350 M⁻¹ s⁻¹	4 µg/mL	64 µg/mL	26 M⁻¹ s⁻¹	0.125 µg/mL	128 µg/mL	inactive	< 0.03 µg/mL	8 µg/mL
O=C1N2C[C@@H](CC[C@H]2Cn2cc(-c3cccnc3)nn2)N1OS(=O)(=O)[O-].[Na+]	1400 M⁻¹ s⁻¹	2 µg/mL	8 µg/mL	550 M⁻¹ s⁻¹	0.25 µg/mL	32 µg/mL	1700 M⁻¹ s⁻¹	2 µg/mL	32 µg/mL	85 M⁻¹ s⁻¹	0.125 µg/mL	128 µg/mL	inactive	< 0.03 µg/mL	8 µg/mL
NCCC(=O)Nc1ccc(-c2cn(C[C@@H]3CC[C@@H]4CN3C(=O)N4OS(=O)(=O)O)nn2)cc1.O=C(O)C(F)(F)F	940 M⁻¹ s⁻¹	2 µg/mL	32 µg/mL	180 M⁻¹ s⁻¹	0.25 µg/mL	64 µg/mL	150 M⁻¹ s⁻¹	4 µg/mL	128 µg/mL	28 M⁻¹ s⁻¹	0.25 µg/mL	64 µg/mL	inactive	< 0.03 µg/mL	4 µg/mL
O=C1N2C[C@@H](CC[C@H]2Cn2nccn2)N1OS(=O)(=O)[O-].[Na+]	2600 M⁻¹ s⁻¹	2 µg/mL	16 µg/mL	350 M⁻¹ s⁻¹	0.5 µg/mL	512 µg/mL	120 M⁻¹ s⁻¹	4 µg/mL	512 µg/mL	200 M⁻¹ s⁻¹	0.125 µg/mL	32 µg/mL	150 M⁻¹ s⁻¹	< 0.03 µg/mL	8 µg/mL
O=C([O-])[C@H]1/C(=C/CO)O[C@@H]2CC(=O)N21.[Na+] [CLAVULANIC ACID (SODIUM)]		2 µg/mL	2 µg/mL		0.5 µg/mL	512 µg/mL		8 µg/mL	2 µg/mL		0.0625 µg/mL	128 µg/mL		< 0.03 µg/mL	8 µg/mL
O=C1N2C[C@@H](CC[C@H]2Cn2cc(CN3CCOCC3)nn2)N1OS(=O)(=O)[O-].[Na+]	1200 M⁻¹ s⁻¹	2 µg/mL	8 µg/mL	190 M⁻¹ s⁻¹	0.25 µg/mL	32 µg/mL	100 M⁻¹ s⁻¹	8 µg/mL	64 µg/mL	31 M⁻¹ s⁻¹	0.125 µg/mL	128 µg/mL	inactive	< 0.03 µg/mL	8 µg/mL
CC(C)(C)OC(=O)NCCC(=O)Nc1ccc(-c2cn(C[C@@H]3CC[C@@H]4CN3C(=O)N4OS(=O)(=O)[O-])nn2)cc1.[Na+]	3700 M⁻¹ s⁻¹	2 µg/mL	256 µg/mL	1100 M⁻¹ s⁻¹	0.5 µg/mL	512 µg/mL	2400 M⁻¹ s⁻¹	8 µg/mL	768 µg/mL	180 M⁻¹ s⁻¹	0.125 µg/mL	128 µg/mL	150 M⁻¹ s⁻¹	< 0.03 µg/mL	16 µg/mL
O=C(O)CCc1cn(C[C@@H]2CC[C@@H]3CN2C(=O)N3OS(=O)(=O)[O-])nn1.[Na+]	720 M⁻¹ s⁻¹	2 µg/mL	32 µg/mL	70 M⁻¹ s⁻¹	0.25 µg/mL	256 µg/mL	110 M⁻¹ s⁻¹	2 µg/mL		99 M⁻¹ s⁻¹	0.25 µg/mL	64 µg/mL	inactive	< 0.03 µg/mL	8 µg/mL
